PAD4 inh – human PAD4 inhibitors, primary screen, biochemical, fluorescence polarization, 1536-well format; actives 0.41% (n = 330,000); inhibition, % at 6.36 µM; Protein-arginine deiminase type-4 (Homo sapiens), Q9UM07; recombinant PAD4, RCA probe fluorescence polarization;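 active = percent inhibition above a cutoff equal to the mean of all tested compounds plus 3 SD, cut at about 15% in these data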
GSTO1 inh – inhibitors of recombinant GSTO1, primary screen, counter-screen for RBBP9 inhibitor project, biochemical, fluorescence polarization. activity-based probe fluorescence polarization. inhibition, % at 5.96 µM. actives 1.1% (n = 300,000). AID 1974, 2009;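 active = inhibition above the campaign mean inhibition plus 3 SD, cut at about 35% in these data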
TDP2 inh – human TDP2 enzyme inhibitors, primary screen, biochemical, epi absorbance, recombinant enzyme; Tyrosyl-DNA phosphodiesterase 2 (Homo sapiens), O95551; T5PNP hydrolysis, p-nitrophenol absorbance 415 nm; inhibition, % at 12.8 µM; actives 0.34% (n = 370,000);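 active = inhibition above the mean of all tested compounds plus 3 SD, set per campaign, cut at about 25% in these data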
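test system = human TDP2 enzyme | input = TDP2 enzyme at 120 nM final | medium = 50 mM Tris-HCl pH 7.5 with Mg2+, KCl, DTT, BSA | also added = T5PNP substrate, 5 mM | times = 2 h at 37 °C | technique = epi absorbance | benchmarks = high control without enzyme, low control DMSO plus TDP2 | replication = each compound tested once, singlicate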
TCR-CD3 inh – inhibitors of human TCR-CD3 interaction, primary screen, biochemical, fluorescence, TAMRA-labeled TCR probe. T-cell receptor (TCR). AID 651800, 2012. inhibition, % at 9.4 µM. actives 0.37% (n = 360,000);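 also: recombinant mutant TCR 2C K166C tagged with TAMRA read by polarization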
SIAE primary – human SIAE inhibitors, primary screen, biochemical, fluorescence polarization, FP-Rh probe, 1536-well HTS; inhibition, % at 9.66 µM; actives 0.69% (n = 370,000); SIAE FP-Rh probe binding;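 active = inhibition above a cutoff: mean of compounds within the control limits plus 3 SD of those, cut at about 17% in these data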
Apaf1 inhib – inhibitors of human Apaf-1 apoptosome, primary screen, biochemical, DEVD-Rh110 fluorescence, uHTS; actives 0.71% (n = 330,000); reconstituted apoptosome caspase-3 activity; inhibition, % at 20 µM; active = inhibition of at least 40% at 20 µM
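System: reconstituted apoptosome with Apaf-1, cytochrome c, caspase-9, procaspase-3, dATP; Signal: Rh110 fluorescence intensity; Schedule: 30 min compound preincubation, 50 min activation, room temperature; Reagent: cytochrome c trigger plus (Z-DEVD)2-Rh110 caspase-3 substrate.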
Apaf-1 inh conf – Apaf-1 inhibitors, single-dose retest, confirmation, biochemical, fluorescence, DEVD-Rh110, 20 µM | shares compounds with Apaf1 inhib | AID 504614, 2011 | inhibition, % at 20 µM | actives 25% (n = 1,800) | reconstituted apoptosome, caspase-3 DEVD-Rh110 fluorescence;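 active = mean inhibition of at least 40% at 20 µM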
Rh110 quench – Rh110 fluorescence interference by putative Apaf-1 inhibitors, confirmation, artefact control for Apaf-1 inhibitor project, biochemical, 20 µM. activation (fluorescence interference), % at 20 µM. AID 504615, 2011. shares compounds with Apaf1 inhib. 1,800 tested, under 10 active. quenched caspase reaction;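 active = signal rise of 40% or more at 20 µM, treated as a fluorescence artifact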
Apaf1 inh interf – fluorescence interference of Apaf-1 inhibitor hits, dose response, artefact control for Apaf-1 inhibitor project | shares compounds with Apaf1 inhib | fluorescence interference counterscreen, Apaf-1 assay format | IC50, µM | 460 tested, under 10 active | AID 588538, 2011; call rule not given here
BSA TAMRA ctr – compounds interfering with TAMRA-BSA probe, counter-screen for TCR-CD3 interaction inhibitor project, biochemical, fluorescence, TAMRA-labeled BSA; shares compounds with TCR-CD3 inh; TAMRA-labeled BSA probe fluorescence counterscreen; inhibition, % at 9.4 µM; actives 10% (n = 1,200); in the data active = inhibition above about 23%
TCR-CD3 inh conf – TCR-CD3 interaction inhibitors, retest, confirmation, biochemical, fluorescence, TAMRA-labeled TCR probe | shares compounds with TCR-CD3 inh | TAMRA-labeled TCR probe fluorescence binding assay | inhibition, % at 9.4 µM | actives 48% (n = 1,200) | AID 652036, 2013
TDP2 inh conf – human TDP2 enzyme inhibitors, retest, confirmation, biochemical, epi absorbance, recombinant enzyme. inhibition, % at 12.8 µM. actives 22% (n = 1,100). absorbance read-out. shares compounds with TDP2 inh; in the data active = inhibition above about 25%
Hits are given with their value; i = inactive; nt = not tested or not shown; ! = repeats disagree. In the library only some 2.4% were active in any assay of this set; here they are far more common. Rule as the data show it, unless noted: active = inhibition above about 19%; inactive = the rest.

SMILES	PAD4 inh	GSTO1 inh	TDP2 inh	TCR-CD3 inh	SIAE primary	Apaf1 inhib	Apaf-1 inh conf	Rh110 quench	TDP2 inh conf	others
O=C(NC(=S)Nc1ccc(CN2CCOCC2)cc1)c1ccc([N+](=O)[O-])cc1Cl	i	i	i	i	i	i	nt	nt	nt
COc1cccc(-c2nc(-c3ccccc3)[nH]c(=O)c2C#N)c1	i	i	i	i	i	i	nt	nt	nt
COc1ccc(O)c(C(c2c(C)[nH][nH]c2=O)c2c(C)[nH][nH]c2=O)c1	i	i	73	i	i	67	i	i	73
S=C(Nc1ccc(Cl)cc1)Nc1cccc2cnccc12	i	38	35	i	i	83	i	i	31
CC1CCN(C(=O)Cn2nc(C(F)(F)F)c3c2CCCC3)CC1	i	i	i	i	i	i	nt	nt	nt
C=CCSc1nnc(NC(=O)CSCc2c(C)noc2C)s1	i	nt	i	i	i	i	nt	nt	nt
CC(C)C1S/C(=N/N=C/c2ccco2)NC1=O (stereo not given)	i	i	i	i	i	i	nt	nt	nt
Fc1ccc(NC(=S)Nc2cccc3cnccc23)cc1	i	i	30	i	i	95	i	i	i
C=CCN(CC=C)C(=S)Nc1ccc2nsnc2c1	i	42	72	i	i	96	i	i	59
O=C(CN1CCCCC1)NNC(=O)c1ccc([N+](=O)[O-])cc1	i	i	i	i	i	i	nt	nt	nt
Cc1cccc(NC2=C(NCCO)C(=O)c3ccccc3C2=O)c1	i	42	58	i	i	56	i	i	i
Cc1ccc(S(=O)(=O)NC2=C(N3CCN(c4ccccc4F)CC3)C(=O)c3ccccc3C2=O)cc1	i	i	25!	i	i	76	i	i	i
COc1cc2c(cc1OC)-c1cc3ccc4c(c3c[n+]1CC2)OCO4	i	42	26	i	i	73	i	i	i
OC(c1cc(F)cc(Cl)c1)c1ncc(-c2ccccc2Cl)[nH]1 (stereo not given)	nt	nt	i	i	i	nt	nt	nt	nt
O=C1c2ccc3c4c(ccc(c24)C(=O)N1NC(=O)C(F)(F)F)CC3	i	i	i	i	i	i	nt	nt	nt
COc1ccc(N)c2c1OCCC2=O	i	i	34	i	i	87	i	i	i
CCOC(=O)C1=C(C)OC2(O)c3ccccc3C(=O)C12O (stereo not given)	i	74	70	i	i	88	98	i	81	Apaf1 inh interf=i
CC(=O)C(C(C)=O)C1(O)C(=O)c2ccccc2C1=O	i	75	44	i	i	86	87	i	68	Apaf1 inh interf=i
COc1ccc(C(=O)Nc2nc3c(s2)Cc2cc(OC)ccc2-3)cc1	i	i	32	i	i	97	59	i	38	Apaf1 inh interf=i
O=C(O)c1ccc(NC2=C/C(=N/S(=O)(=O)c3ccccc3)c3ccccc3C2=O)cc1	nt	nt	72	i	i	96	97	i	77	Apaf1 inh interf=i
Nc1ccc(Br)c2cccnc12	i	i	47	i	i	85	46	i	41	Apaf1 inh interf=i
Cn1c(=O)n(C)c2cc(NC(=O)c3ccccc3NS(C)(=O)=O)ccc21	i	i	i	i	i	i	nt	nt	nt
CCN1CCN(Cc2ccc(NC(=O)c3ccc(C)c(NC(=O)c4cc(-c5ccc(Br)cc5)n[nH]4)c3)cc2C(F)(F)F)CC1	i	i	i	26	i	45	i	i	nt	BSA TAMRA ctr=i;TCR-CD3 inh conf=i
COc1ccc(N2C(=O)CC(NC34CC5CC(CC(C5)C3)C4)C2=O)c(OC)c1 (stereo not given)	i	i	i	i	i	i	nt	nt	nt
CCCCCn1c(NC(=O)c2ccco2)c(S(=O)(=O)c2ccc(C)cc2)c2nc3ccccc3nc21	i	i	69	i	i	63	i	i	i
SMILES	PAD4 inh	GSTO1 inh	TDP2 inh	TCR-CD3 inh	SIAE primary	Apaf1 inhib	Apaf-1 inh conf	Rh110 quench	TDP2 inh conf	others
COc1ccc(C2(CNC(=O)CCC(=O)O)CCCC2)cc1	i	i	i	i	i	i	nt	nt	nt
COc1cc(NC(=O)CCc2nnc3ccc(N4CCCC4)nn23)cc(OC)c1OC	i	i	i	i	i	i	nt	nt	nt
CCCN(C(=O)Cn1ncc2c([nH]c3ccccc32)c1=O)c1ccccc1C	i	i	i	i	i	i	nt	nt	nt
COC(=O)CCC(=O)OC1(C)C(=O)C=C2C=C(C3CC3)N(CC3CC3)C=C2C1=O (stereo not given)	i	i	28	i	i	57	i	i	i
O=C(NCc1ccccc1)C(c1cccs1)N(C(=O)c1csnn1)C1CC1 (stereo not given)	i	i	i	i	i	i	nt	nt	nt
COc1ccc(NC2=C(NCCO)C(=O)c3ccccc3C2=O)cc1	i	44	36	i	i	70	45	i	34	Apaf1 inh interf=i
CC(Cl)C(=O)N1c2ccccc2CCc2ccccc21 (stereo not given)	i	i	i	i	i	i	nt	nt	nt
Cc1cccc(NC(=S)Nc2cccc3ccccc23)c1	i	i	25	i	i	93	i	i	i
Cn1nc(C(=O)N2CCCC2)c2ccccc2c1=O	i	i	i	i	i	i	nt	nt	nt
CN(C)S(=O)(=O)c1cccc(NC(=S)N2CCCCC2CO)c1 (stereo not given)	i	i	i	i	i	i	nt	nt	nt
Cc1ccc(S(=O)(=O)Nc2ccccc2N2CCCCC2)cc1	i	nt	i	i	i	i	nt	nt	nt

From PubChem
